Reference: ChEMBL document CHEMBL4145557, “Discovery of Tirasemtiv, the First Direct Fast Skeletal Muscle Troponin Activator” (ACS Med Chem Lett, 2018)
Active and inactive are the calls of the source. The calls are words filed in the database; no cut-off is given here.

Assays:
[1] = Extraction ratio in rat liver microsomes measured up to 90 mins by HPLC/MS/MS analysis; format: ADME, microsome; settings: read-out: ERH
[2] = Extraction ratio in human liver microsomes measured up to 90 mins by HPLC/MS/MS analysis; format: ADME, microsome; settings: read-out: ERH
[3] = species: Oryctolagus cuniculus; assay: (§1) Activation of troponin in rabbit fast skeletal muscle fibers assessed as increase in calcium stimulated activity by measuring compound concentration that produces 40% increase in myofibril ATPase activity at 25% of calcium concentration needed for maximal response by pyruvate kinase/lactate dehydrogenase-coupled based assay
Summary of the method: (§2)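 Myofibril ATPase rate (used as a surrogate for force), with fast-skeletal myofibrils from rabbit muscle. For cardiac and slow-skeletal activity, mixed sarcomeres combine myosin and thin-filament preparations from fast, slow or cardiac muscle. AC40 is the concentration giving a 40% increase in ATPase activity at 25% of the calcium level needed for a maximal response in control preparations. Duplicate experiments.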

[4] = species: Oryctolagus cuniculus; assay: as §1, with “30%” for “40%”, “tension” for “myofibril ATPase activity”
Summary of the method: (§3)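 Skinned-fiber tension assay on a mounted fiber, measuring the force–calcium relationship. Fast fibers are rabbit psoas; slow fibers are primarily slow rabbit semimembranosus. DF30 is the concentration giving a 30% increase in tension at 25% of the calcium level needed for a maximal response in control preparations.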

[5] = species: Bos taurus; assay: as §1, with “troponin C” for “troponin”, “bovine masseter slow” for “rabbit fast”; summary of the method: as §2
[6] = species: Bos taurus; assay: as §1, with “troponin C” for “troponin”, “[…]” for “rabbit fast”, “[…] bovine cardiac” for “skeletal”; summary of the method: as §2
[7] = species: Oryctolagus cuniculus; assay: Activation of troponin in rabbit primarily fast psoas muscle fibers assessed as increase in calcium level by skinned fiber assay; summary of the method: as §3
[8] = species: Oryctolagus cuniculus; assay: Activation of troponin C in rabbit primarily slow semi membranosus muscle fibers assessed as increase in calcium level by skinned fiber assay; summary of the method: as §3
[9] = tested on: Rattus norvegicus; assay: Volume of distribution at steady state in Sprague-Dawley rat at 1 mg/kg, po or 1 mg/kg iv via bolus by HPLC method; format: ADME, organism-based; settings: in vivo
Summary of the method: (§4)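 Pharmacokinetics at a dose of 1 mg/kg, comparing oral and intravenous administration to derive bioavailability, clearance and steady-state volume of distribution. In rats, compounds were dosed as crystalline suspensions.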

[10] = Fraction unbound in rat plasma at 5 uM after 6 hrs by equilibrium dialysis based HPLC method; format: ADME, cell-free
[11] = tested on: Rattus norvegicus; assay: Oral bioavailability in Sprague-Dawley rat at 1 mg/kg by HPLC method; format: ADME, organism-based; settings: in vivo; summary of the method: as §4
[12] = Fraction unbound in human plasma at 5 uM after 6 hrs by equilibrium dialysis based HPLC method; format: ADME, cell-free

SMILES	hepatic extraction ratio at 1.5 h [1]	hepatic extraction ratio at 1.5 h [2]	EC40 [3] [µM]	also measured
CCC(CC)n1c(O)nc2ncc(C#N)nc21	< 0.2	< 0.2	–	–
O=c1[nH]c2ncc(Br)nc2n1C1CC1	–	–	> 49	–
CCC(CC)n1c(O)nc2ncc(C)nc21	0.7	< 0.2	–	–
C[C@@H](c1ccccc1)n1c(=O)[nH]c2ncc(Br)nc21	–	–	1.6	EC30 [4]: 3 µM
CCC(CC)n1c(=O)[nH]c2ncc(C)nc21	–	–	2	EC30 [4]: 4.4 µM
CSc1cnc2[nH]c(=O)n([C@@H](C)c3ccccc3)c2n1	–	–	2.6	EC30 [4]: 3.8 µM
C[C@@H](c1ccccc1)n1c(=O)[nH]c2ncc(-c3ccco3)nc21	–	–	7	EC40 [5]: > 39 µM; EC40 [6]: > 49 µM; EC30 [4]: 30.6 µM; Activity [7]: Active; Activity [8]: inactive
C[C@H](c1ccccc1)n1c(=O)[nH]c2ncc(-c3ccco3)nc21	–	–	> 49	–
CCC(CC)n1c(=O)[nH]c2ncc(OC)nc21	–	–	2.2	–
CCC(CC)n1c(=O)[nH]c2ncc(C#N)nc21	–	–	36.3	–
C#Cc1cnc2nc(OC)n(C(CC)CC)c2n1	–	–	> 39.2	–
CC[C@H](C)n1c(O)nc2ncc(Br)nc21	0.3	< 0.2	–	–
O=c1[nH]c2ncc(Br)nc2n1C1CCCCC1	–	–	10	–
CCC(CC)n1c(=O)[nH]c2ncc(Cl)nc21	0.4	< 0.2	0.5	Vdss [9]: 3.4 L/kg; EC30 [4]: 0.6 µM; Fu [10]: 1.1%; F [11]: 100%; Fu [12]: 0.8%
C#Cc1cnc2oc(=O)n(C(CC)CC)c2n1	–	–	> 39.2	–
C[C@@H](c1ccccc1)n1c(=O)[nH]c2ncc(-c3ccccc3)nc21	–	–	> 49	–
CCC(CC)n1c(O)nc2ncc(Br)nc21	0.4	< 0.2	–	Vdss [9]: 6.5 L/kg; Fu [10]: 1.3%; F [11]: 62%; Fu [12]: 0.5%
C[C@@H](c1ccccc1)n1c(O)nc2ncc(Br)nc21	0.5	< 0.3	–	–
CCc1cnc2[nH]c(=O)n([C@@H](C)c3ccccc3)c2n1	–	–	21.8	–
